pKd: −log10 of the molar value. Active and inactive are the calls of the source. The rule behind the calls is not given here. Where a SMILES comes first, the peptide text is derived from it. Bridges are numbered along the chain shown (N, C = ends).
How the values were obtained:
[1] = target: T1, SPRY domain-containing SOCS box protein 2 (Mus musculus, UniProt O88838); test: Binding affinity to recombinant GST-tagged mouse SPSB2 (12 to 224 residues) expressed in Escherichia coli BL21 (DE3) by ITC method
T1 sequence (O88838 whole entry): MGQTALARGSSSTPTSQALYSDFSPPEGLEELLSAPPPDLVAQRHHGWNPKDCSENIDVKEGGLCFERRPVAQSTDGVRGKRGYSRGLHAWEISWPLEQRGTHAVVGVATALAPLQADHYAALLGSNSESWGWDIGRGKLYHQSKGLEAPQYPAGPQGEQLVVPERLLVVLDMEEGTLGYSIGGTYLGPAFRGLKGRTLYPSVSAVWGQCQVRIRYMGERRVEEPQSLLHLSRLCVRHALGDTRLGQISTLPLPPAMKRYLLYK
In short: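 ITC at 25 °C in 50 mM phosphate pH 7.4, 150 mM NaCl. Cell held 50 μM SPSB2, buffer-exchanged on a PD-10 column; syringe held compound from a 5 mM stock. Stirred at 1000 rpm. One 0.2 μL injection, then 29 injections of 1 μL. KD and ΔH from a nonlinear least-squares fit to a one-set-of-sites (1:1) model.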

[2] = target: T1, SPRY domain-containing SOCS box protein 2; test: Binding affinity to recombinant GST-tagged mouse SPSB2 (12 to 224 residues) expressed in Escherichia coli BL21 (DE3) by SPR analysis
In short: (§1)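 SPSB2 amine-coupled to a CM5 sensor chip. Peptidomimetics flowed over at increasing concentrations in running buffer (10 mM HEPES, 150 mM NaCl, 3 mM EDTA, 0.05% Tween 20, pH 7.4) at 25 °C. Sensorgrams fitted to a single-site binding model.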

Mus musculus = species: Mus musculus; test: Inhibition of recombinant GST-tagged mouse SPSB2 (12 to 224 residues) expressed in Escherichia coli BL21 (DE3)/ full length iNOS (unknown origin) interaction in LPS/IFN-gamma-stimulated mouse BMDM assessed as reduction in iNOS level preincubated for 2 hrs measured after 1 hr by Western blot analysis
In short: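 Lysates of cultured murine BMDM incubated 2 h with 2.5 μg/mL GST-SPSB2 SPRY domain or GST alone, with or without 10 μM peptidomimetic. Then 1 h with glutathione Sepharose beads to pull down the complex. Bound iNOS detected by reducing SDS-PAGE, anti-iNOS immunoblot and ECL. Membrane reprobed with anti-GST to check loading.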

[3] = target: T2, SPRY domain-containing SOCS box protein 2 (Mus musculus) (UniProt O88838); test: Binding affinity to recombinant GST-tagged mouse SPSB2 (12 to 224 residues) expressed in Escherichia coli BL21 (DE3) assessed as association rate by SPR analysis; in short: as §1
T2 sequence (whole entry): T1 sequence (O88838 whole entry)

[4] = target: T2, SPRY domain-containing SOCS box protein 2 (Mus musculus); test: Binding affinity to mouse 5-F-Trp-SPSB2 assessed as induction of sharpening of Trp207 resonance by measuring increase in peak height at protein to compound molar ratio of 1:5 by 19F-NMR spectroscopy
In short: (§2)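 19F NMR of 5F-Trp-labelled SPSB2 with added peptidomimetic, recorded at 30 °C and 564 MHz on a cryoprobe tuned to 19F.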

[5] = target: T2, SPRY domain-containing SOCS box protein 2 (Mus musculus); test: Binding affinity to recombinant GST-tagged mouse SPSB2 (12 to 224 residues) expressed in Escherichia coli BL21 (DE3) assessed as dissociation rate by SPR analysis; in short: as §1
[6] = target: T2, SPRY domain-containing SOCS box protein 2 (Mus musculus); test: Binding affinity to mouse 5-F-Trp-SPSB2 assessed as downward shift of Trp207 residue resonance at protein to compound molar ratio of 1:5 by 19F-NMR spectroscopy; in short: as §2
[7] = target: T2, SPRY domain-containing SOCS box protein 2 (Mus musculus); test: Ratio of Kd for recombinant GST-tagged mouse SPSB2 (12 to 224 residues) expressed in Escherichia coli BL21 (DE3) by ITC method to Kd for recombinant GST-tagged mouse SPSB2 (12 to 224 residues) expressed in Escherichia coli BL21 by SPR analysis
[8] = target: T2, SPRY domain-containing SOCS box protein 2 (Mus musculus); test: Potency index, ratio of Ac-DINNNNH2 Kd to compound Kd for recombinant GST-tagged mouse SPSB2 (12 to 224 residues) expressed in Escherichia coli BL21 (DE3) by SPR analysis

For CC[C@H](C)[C@@H]1NC(=O)[C@H](CC(=O)O)NC(=O)c2ccccc2NC(=O)[C@H](CC(N)=O)NC(=O)[C@H](CC(N)=O)NC(=O)[C@H](CC(N)=O)NC1=O, the pKd [1] was 7.31 and the pKd [2] was 7.27.
For CC[C@@H](C)[C@@H]1NC(=O)[C@H](CC(=O)O)OCCNC(=O)[C@@H](CC(N)=O)NC(=O)[C@@H](CC(N)=O)NC(=O)[C@@H](CC(N)=O)NC1=O, the “Inhibition of SPSB2-iNOS interaction (qualitative)” value (from here on “Inhibition”) (Mus musculus) was “Active”, the K [3] was 4.7 ×10⁵ /M/s and the Activity [4] was 25%. For the same compound, the K [5] was 26 ×10⁻² /s and the Activity [6] was “inactive”.
For CC[C@H](C)[C@@H]1NC(=O)[C@@H](CC(=O)O)OCc2ccccc2NC(=O)[C@H](CC(N)=O)NC(=O)[C@H](CC(N)=O)NC(=O)[C@@H](CC(N)=O)NC1=O, the Ratio [7] was 1.5, the “Inhibition” value (Mus musculus) was “Active” and the Ratio [8] was 10. The K [3] was 8.6 ×10⁵ /M/s, the K [5] was 2 ×10⁻² /s and the Activity [6] was “Active”.
CC[C@H](C)[C@@H]1NC(=O)[C@@H](CC(=O)O)OCC(=O)N(C)NC(=O)[C@H](CC(N)=O)NC(=O)[C@H](CC(N)=O)NC(=O)[C@H](CC(N)=O)NC1=O was tested, and the pKd [1] was 7.08 and the pKd [2] was 7.00.
CC[C@H](C)[C@@H]1NC(=O)[C@@H](CC(=O)O)OCc2ccccc2NC(=O)[C@H](CC(N)=O)NC(=O)[C@H](CC(N)=O)NC(=O)[C@H](CC(N)=O)NC1=O gave a pKd [1] of 7.35 and a pKd [2] of 7.54.
CC[C@H](C)[C@@H]1NC(=O)[C@H](CC(=O)O)NC(=O)[C@H](C(C)C)NC(=O)[C@@H](NC(C)=O)CSSC[C@@H](C(N)=O)NC(=O)[C@H](CC(N)=O)NC(=O)[C@H](CC(N)=O)NC(=O)[C@H](CC(N)=O)NC1=O (Ac-CVDINNNC-NH2; disulfide 1-8) was tested, and the Activity [6] was “Active”.
CC[C@H](C)[C@@H]1NC(=O)[C@H](CC(=O)O)OCCNC(=O)[C@H](CC(N)=O)NC(=O)[C@H](CC(N)=O)NC(=O)[C@H](CC(N)=O)NC1=O was tested, and the pKd [1] was 6.35 and the pKd [2] was 6.33.
In the case of CC[C@H](C)[C@@H]1NC(=O)[C@@H](CC(=O)O)NC(=O)c2ccccc2NC(=O)[C@H](CC(N)=O)NC(=O)[C@H](CC(N)=O)NC(=O)[C@@H](CC(N)=O)NC1=O, the “Inhibition” value (Mus musculus) was “Active”, the K [3] was 11 ×10⁵ /M/s and the K [5] was 6 ×10⁻² /s. For the same compound, the Activity [6] was “Active”.
In the case of CC[C@H](C)[C@@H]1NC(=O)[C@@H](CC(=O)O)OCC(=O)N(C)NC(=O)[C@H](CC(N)=O)NC(=O)[C@H](CC(N)=O)NC(=O)[C@@H](CC(N)=O)NC1=O, the “Inhibition” value (Mus musculus) was “Active”, the K [3] was 11.9 ×10⁵ /M/s and the K [5] was 8 ×10⁻² /s. For the same compound, the Activity [6] was “Active”.
Compound H-KEEKDINNNVKKT-OH has a pKd [1] of 7.89.

Source: ChEMBL document CHEMBL4425101, “Design, Synthesis, and Characterization of Cyclic Peptidomimetics of the Inducible Nitric Oxide Synthase Binding Epitope That Disrupt the Protein-Protein Interaction Involving SPRY Domain-Containing Suppressor of Cytokine Signaling Box Protein (SPSB) 2 and Inducible Nitric Oxide Synthase” (J Med Chem, 2016)
